Assay results published in ChEMBL document CHEMBL3124742, “Synthesis and biological evaluation of new carbohydrate-substituted indenoisoquinoline topoisomerase I inhibitors and improved syntheses of the experimental anticancer agents indotecan (LMP400) and indimitecan (LMP776)” (J Med Chem, 2014).
Activity calls are given as the source filed them. No cut-off for these calls is given here.

Assays:
HCT-116 = assay: Growth inhibition of human HCT116 cells; type: functional
Summary of the method: (§1)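 NCI-60 five-dose testing, 10^-8 to 10^-4 M, given only to compounds with significant growth inhibition in the 10 μM one-dose screen. Five-dose assay may be repeated.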

MCF7 = assay: Growth inhibition of human MCF7 cells; type: functional; summary of the method: as §1
[1] = Growth inhibition of human SF539 cells; type: functional; conditions: SF-539; summary of the method: as §1
UACC-62 = assay: Growth inhibition of human UACC62 cells; type: functional; summary of the method: as §1
OVCAR-3 = assay: Growth inhibition of human OVCAR3 cells; type: functional; summary of the method: as §1
HOP-62 = assay: Growth inhibition of human HOP62 cells; type: functional; summary of the method: as §1
[2] = Cytotoxicity against human NCI60 cells assessed as cell growth at 10 uM relative to vehicle-treated control; type: functional; conditions: read-out: Activity
Summary of the method: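 NCI-60 one-dose screen: roughly 60 human cancer cell lines exposed to 10^-5 M (10 μM) compound. Value is growth percent of treated cells relative to vehicle-treated control, averaged across the panel.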

[3] = target: T1, DNA topoisomerase 1 (Homo sapiens) (UniProt P11387); assay: Inhibition of recombinant topoisomerase-1 (unknown origin) assessed as inhibition of 3'-[32P]-labeled DNA cleavage at 0.1 to 100 uM after 20 mins by PAGE analysis relative to control
T1 sequence (whole entry): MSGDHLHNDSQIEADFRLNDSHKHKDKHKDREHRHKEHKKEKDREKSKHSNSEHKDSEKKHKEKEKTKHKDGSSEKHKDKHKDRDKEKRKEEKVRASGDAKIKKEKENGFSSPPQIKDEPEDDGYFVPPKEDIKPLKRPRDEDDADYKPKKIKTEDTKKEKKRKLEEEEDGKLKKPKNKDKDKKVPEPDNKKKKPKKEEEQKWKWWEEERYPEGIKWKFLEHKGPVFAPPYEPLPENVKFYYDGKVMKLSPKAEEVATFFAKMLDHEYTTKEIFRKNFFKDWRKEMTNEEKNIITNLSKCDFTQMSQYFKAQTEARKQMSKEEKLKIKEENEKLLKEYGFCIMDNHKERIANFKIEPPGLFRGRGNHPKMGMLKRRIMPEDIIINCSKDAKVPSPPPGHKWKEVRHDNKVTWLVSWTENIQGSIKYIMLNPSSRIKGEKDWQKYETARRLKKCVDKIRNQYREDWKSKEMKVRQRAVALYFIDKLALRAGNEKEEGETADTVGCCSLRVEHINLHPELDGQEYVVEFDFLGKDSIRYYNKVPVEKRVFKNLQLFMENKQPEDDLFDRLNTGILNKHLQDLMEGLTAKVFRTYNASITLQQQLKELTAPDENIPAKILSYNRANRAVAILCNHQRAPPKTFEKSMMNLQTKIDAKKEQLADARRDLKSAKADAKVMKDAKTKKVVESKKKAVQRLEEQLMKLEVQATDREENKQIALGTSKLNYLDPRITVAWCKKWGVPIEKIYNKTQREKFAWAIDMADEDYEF

DU-145 = assay: Growth inhibition of human DU145 cells; type: functional; summary of the method: as §1
[4] = target: Tyrosyl-DNA phosphodiesterase 1 (Homo sapiens, UniProt Q9NUW8); assay: Inhibition of recombinant TDP1 (unknown origin) using N14Y as substrate after 15 mins by PAGE analysis
Summary of the method: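 Substrate is a 5'-[32P]-labelled single-stranded oligonucleotide with a 3'-phosphotyrosine (N14Y). It is incubated with 5 pM recombinant TDP1 ± test compound for 15 min at room temperature. Read-out is a gel.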

SN12C = assay: Growth inhibition of human SN12C cells; type: functional; summary of the method: as §1

Tyrosyl-DNA phosphodiesterase 1, sequence (Q9NUW8 whole entry): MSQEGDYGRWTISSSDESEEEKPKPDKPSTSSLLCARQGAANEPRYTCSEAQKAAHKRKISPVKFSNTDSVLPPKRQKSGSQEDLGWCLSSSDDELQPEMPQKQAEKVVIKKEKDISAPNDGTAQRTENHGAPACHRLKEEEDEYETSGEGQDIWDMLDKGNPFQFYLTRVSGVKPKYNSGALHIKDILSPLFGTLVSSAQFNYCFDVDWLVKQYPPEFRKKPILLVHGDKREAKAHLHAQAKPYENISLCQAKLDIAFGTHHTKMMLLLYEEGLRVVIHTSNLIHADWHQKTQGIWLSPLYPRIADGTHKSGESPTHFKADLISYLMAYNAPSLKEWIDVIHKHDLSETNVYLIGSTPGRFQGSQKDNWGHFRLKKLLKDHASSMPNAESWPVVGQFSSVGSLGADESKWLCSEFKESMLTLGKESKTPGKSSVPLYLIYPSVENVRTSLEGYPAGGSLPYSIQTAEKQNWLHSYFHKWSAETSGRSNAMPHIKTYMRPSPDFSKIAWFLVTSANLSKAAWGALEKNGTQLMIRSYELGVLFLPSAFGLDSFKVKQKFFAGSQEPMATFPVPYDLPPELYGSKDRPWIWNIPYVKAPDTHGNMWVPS

Row | Structure (SMILES) | GI50 (HCT-116) [nM] | GI50 (MCF7) [nM] | GI50 [1] [nM] | GI50 (UACC-62) [nM] | GI50 (OVCAR-3) [nM] | GI50 (HOP-62) [nM] | growth at 10 µM [2] [%] | inhibition [3] | GI50 (DU-145) [nM] | IC50 [4] [nM] | GI50 (SN12C) [nM]
1 | COc1cc2c3c(n(C[C@H](O)CO)c(=O)c2cc1OC)-c1cc2c(cc1C3=O)OCO2 | 21 | 10 | 25 | 17 | 48 | 28 | 7.1 | Active | 34 | > 111000 | 30
2 | COc1cc2c3c(n(C[C@@H](O)[C@@H](O)[C@H](O)[C@H](O)CO)c(=O)c2cc1OC)-c1cc2c(cc1C3=O)OCO2 |  |  |  |  |  |  | 79.5 | Active |  | > 111000 | 
3 | COc1cc2c3c(n(C[C@@H](O)[C@H](O)[C@H](O)CO)c(=O)c2cc1OC)-c1cc2c(cc1C3=O)OCO2 | 355 | 148 | 174 | 155 | 50100 | 50100 | 52.8 | 75% | 50100 | > 111000 | 234
4 | O=C1c2ccccc2-c2c1c1ccc([N+](=O)[O-])cc1c(=O)n2C[C@@H](O)[C@H](O)[C@H](O)CO | 1350 | 912 | 1450 |  | 1700 | 1910 | -9.21 | Active | 3160 |  | 
5 | COc1cc2c3c(n(CC(O)CO)c(=O)c2cc1OC)-c1cc2c(cc1C3=O)OCO2 (racemic) | 26 | 21 | 23 |  | 52 | 31 | 27.1 | Active | 36 | > 111000 | 35
6 | COc1cc2c3c(n(C[C@H](O)[C@H](O)[C@H](O)CO)c(=O)c2cc1OC)-c1cc2c(cc1C3=O)OCO2 | 148 | 59 | 28 | 62 | 22 | 251 | 46.9 | 75% | 479 |  | 229
7 | COc1cc2c3c(n(C[C@@H](O)CO)c(=O)c2cc1OC)-c1cc2c(cc1C3=O)OCO2 | 36 | 29 | 32 |  |  | 36 | 31.6 | Active | 40 | > 111000 | 37
8 | COc1cc2c3c(n(C[C@H](O)[C@@H](O)[C@H](O)[C@H](O)CO)c(=O)c2cc1OC)-c1cc2c(cc1C3=O)OCO2 |  |  |  |  |  |  | 87.5 | 75% |  | > 111000 | 
9 | O=C1c2ccccc2-c2c1c1ccc([N+](=O)[O-])cc1c(=O)n2C[C@@H]1O[C@H](CO)[C@@H](O)[C@H](O)[C@H]1O |  |  |  |  |  |  | 77.4 | 50% |  |  | 
10 | COc1cc2c3c(n(C[C@@H](O)[C@@H](O)[C@H](O)CO)c(=O)c2cc1OC)-c1cc2c(cc1C3=O)OCO2 | 891 | 79 | 214 | 195 | 794 | 676 | 34.7 | Active | 2510 | > 111000 | 457
11 | O=C1c2ccccc2-c2c1c1ccc([N+](=O)[O-])cc1c(=O)n2C[C@H](O)[C@H](O)[C@H](O)CO | 219 | 145 | 234 |  | 525 | 407 | -27.5 | Active | 550 | > 111000 | 380
12 | COc1cc2c3c(n(C[C@@H]4O[C@H](CO)[C@@H](O)[C@H](O)[C@H]4O)c(=O)c2cc1OC)-c1cc2c(cc1C3=O)OCO2 |  |  |  |  |  |  | 97.7 | 50% |  |  | 
13 | O=C1c2ccccc2-c2c1c1ccc([N+](=O)[O-])cc1c(=O)n2C[C@H](O)[C@@H](O)[C@H](O)CO | 141 | 96 | 214 |  | 407 | 363 | -14.6 | Active | 457 |  | 295
14 | O=C1c2ccccc2-c2c1c1ccc([N+](=O)[O-])cc1c(=O)n2C[C@H](O)[C@@H](O)[C@@H](O)[C@H](O)CO |  | 2950 | 2570 |  | 6030 | 5130 | 51.5 | Active | 9550 | > 111000 | 4270
15 | O=C1c2ccccc2-c2c1c1ccc([N+](=O)[O-])cc1c(=O)n2C[C@@H](O)[C@@H](O)[C@H](O)CO | 1200 | 501 | 1740 | 1100 | 2140 |  | -16.1 | Active | 3470 |  | 2690
16 | COc1cc2c3c(n(C[C@H](O)[C@@H](O)[C@@H](O)[C@H](O)CO)c(=O)c2cc1OC)-c1cc2c(cc1C3=O)OCO2 |  |  |  |  |  |  | 82.3 | 50% |  |  | 
17 | O=C1c2ccccc2-c2c1c1ccc([N+](=O)[O-])cc1c(=O)n2C[C@@H](O)[C@@H](O)[C@H](O)[C@H](O)CO |  | 724 | 3390 | 3470 | 5250 | > 100000 | 73.2 | Active | > 100000 |  | 
18 | O=C1c2ccccc2-c2c1c1ccc([N+](=O)[O-])cc1c(=O)n2C[C@@H](O)CO | 138 | 56 | 309 |  | 398 | 347 | -27 | 75% | 427 | > 111000 | 380
19 | O=C1c2ccccc2-c2c1c1ccc([N+](=O)[O-])cc1c(=O)n2CC(O)CO (racemic) | 138 | 60 | 339 |  | 479 | 324 | -17.5 | 75% | 363 | > 111000 | 355
